Active and inactive are the calls of the source. The rule behind the calls is not given here.
Experiments:
[1] = Stabilization of c-myc promoter i-motif DNA Py33 (unknown origin) assessed as decrease in negative peak intensity at pH 5.5 measured at 260 nanometer by CD spectroscopy
How it was run: (§1)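 Py33 at 1 µM in 1× BPES pH 5.5 (pH 6.8 random-coil reference), with or without ligand. Annealed at 95 °C for 5 min, cooled, kept at 4 °C overnight. CD spectra in a 4 mm cuvette over 230–350 nm, three scans averaged, buffer-corrected; peaks followed at 288 and 260 nm.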

[2] = system: Huh-7; test: Antiproliferative activity against human Huh-7 cells after 48 hrs by MTT assay; format: functional, cell-based; conditions: Huh-7, 48 h
How it was run: (§2)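 Cells seeded at 5.0×10^3 per well, pre-incubated 12 h at 37 °C, 5% CO2, then exposed to compounds for 48 h; DMSO-only control. MTT (2.5 mg/mL) added for 4 h, formazan dissolved in DMSO, absorbance at 570 nm. Each dose tested in triplicate; IC50 from percentage survival relative to negative control.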

[3] = system: U2OS; test: Antiproliferative activity against human U2OS cells after 48 hrs by MTT assay; format: functional, cell-based; how it was run: as §2
[4] = Binding affinity to 5'-biotin labeled c-myc promoter i-motif DNA Py33 (unknown origin) by surface plasmon resonance method
How it was run: (§3)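 SPR: 5'-biotin DNA diluted to 1 μM and captured (1000 RU) on a sensor chip, with a blank cell as reference. Running buffers: Py33 in 20 mM MES pH 5.8, 100 mM KCl, 0.05% Tween-20; Pu27 and duplex in 50 mM Tris-HCl pH 7.4, 100 mM KCl. Six ligand concentrations serially diluted from DMSO stock. Association 260 s, dissociation 300 s at 25 °C; NaOH regeneration; blank sensorgrams subtracted.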

[5] = system: SiHa; test: Antiproliferative activity against human SiHa cells after 48 hrs by MTT assay; format: functional, cell-based; how it was run: as §2
[6] = Stabilization of 5'-FAM/3'-TAMRA labeled c-myc promoter i-motif DNA FPy33T (unknown origin) assessed as change in melting temperature at 1 uM by FRET assay (reference value: 53.2 degreeC)
How it was run: (§4)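 FRET melting of dual FAM/TAMRA-labelled FPy33T annealed in 1× BPES (30 mM potassium phosphate, 1 mM EDTA, 100 mM KCl), pH 5.5. Final 0.2 µM DNA with or without ligand. Excitation 470 nm, emission 530 nm, read every 1 °C over 37–99 °C. ΔTm taken against DNA alone.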

[7] = system: HCT-116; test: Antiproliferative activity against human HCT-116 cells after 48 hrs by MTT assay; format: functional, cell-based; conditions: HCT-116, 48 h; how it was run: as §2
[8] = Stabilization of 5'-FAM/3'-TAMRA labeled hairpin DNA F10T (unknown origin) assessed as change in melting temperature at 1 uM by FRET assay (reference value: 59.1 degreeC)
[9] = system: A-375; test: Antiproliferative activity against human A-375 cells after 48 hrs by MTT assay; format: functional, cell-based; conditions: A-375, 48 h; how it was run: as §2
[10] = target: dsDNA; test: Binding affinity to 5'-biotin labeled duplex DNA (unknown origin) by surface plasmon resonance method; format: nucleic-acid assay; how it was run: as §3
[11] = system: HeLa; test: Antiproliferative activity against human Hela cells after 48 hrs by MTT assay; format: functional, cell-based; how it was run: as §2
[12] = target: Quadruplex DNA; test: Binding affinity to 5'-biotin labeled c-myc promoter G-quadruplex DNA Pu27 (unknown origin) by surface plasmon resonance method; format: nucleic-acid assay; how it was run: as §3
[13] = Stabilization of c-myc promoter i-motif DNA Py33 (unknown origin) assessed as reduction in appearance of random coil confirmation at pH 5.5 by CD spectroscopy; how it was run: as §1
[14] = system: Quadruplex DNA; test: Stabilization of 5'-FAM/3'-TAMRA labeled c-myc promoter G-quadruplex DNA FPu22T (unknown origin) assessed as change in melting temperature at 1 uM by FRET assay (reference value: 66.5 degreeC); format: nucleic-acid assay
How it was run: (§5)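 FRET melting of dual FAM/TAMRA-labelled FPu22T annealed in 10 mM Tris-HCl pH 7.4 with KCl. Final 0.2 µM DNA with or without ligand. Excitation 470 nm, emission 530 nm, read every 1 °C over 37–99 °C on a real-time PCR cycler. ΔTm = Tm(DNA+ligand) − Tm(DNA).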

[15] = Stabilization of c-myc promoter i-motif DNA Py33 (unknown origin) assessed as decrease in positive peak intensity at pH 5.5 measured at 288 nanometer by CD spectroscopy; how it was run: as §1
[16] = system: A549; test: Antiproliferative activity against human A549 cells after 48 hrs by MTT assay; format: functional, cell-based; conditions: A549, 48 h; how it was run: as §2
[17] = Drug uptake in human SiHa cells; format: ADME, cell-based
[18] = system: Quadruplex DNA; test: Stabilization of c-myc promoter G-quadruplex DNA Pu27 (unknown origin) in pH 7.4 Tris-HCl buffer by CD spectroscopy; format: nucleic-acid assay
How it was run: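 Pu27 at 1 µM in 10 mM Tris-HCl pH 7.4, with or without ligand. Annealed at 95 °C for 5 min, cooled to room temperature, stored at 4 °C overnight. CD spectra taken in a 4 mm cuvette over 230–350 nm, three scans averaged, smoothed and buffer-baseline corrected.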

[19] = target: ssDNA; test: Binding affinity to 5'-biotin labeled single-stranded DNA Py33 (unknown origin) by surface plasmon resonance method; format: nucleic-acid assay
[20] = Stabilization of 5'-FAM/3'-TAMRA labeled hairpin DNA F10T (unknown origin) assessed as change in melting temperature at 5 uM by FRET assay
[21] = system: Quadruplex DNA; test: Stabilization of 5'-FAM/3'-TAMRA labeled c-myc promoter G-quadruplex DNA FPu22T (unknown origin) assessed as change in melting temperature at 5 uM by FRET assay (reference value: 66.5 degreeC); format: nucleic-acid assay; how it was run: as §5
[22] = Stabilization of 5'-FAM/3'-TAMRA labeled c-myc promoter i-motif DNA FPy33T (unknown origin) assessed as change in melting temperature at 5 uM by FRET assay (reference value: 53.2 degreeC); how it was run: as §4
[23] = system: Quadruplex DNA; test: Stabilization of c-myc promoter G-quadruplex DNA Pu27 (unknown origin) assessed as effect on melting temperature at 5 uM by CD spectroscopy; format: nucleic-acid assay
How it was run: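 CD melting: Pu27 diluted to 1 µM in 10 mM Tris-HCl, 5 mM KCl, pH 7.4, with or without ligand. Annealed at 95 °C for 5 min, slowly cooled, then heated at 1 °C/min while monitoring 260 nm. Tm obtained by curve fitting.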

[24] = Stabilization of c-myc promoter i-motif DNA Py33 (unknown origin) assessed as increase in slower migration band incubated overnight by silver staining based PAGE analysis
How it was run: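 Py33 (3 µM) co-annealed with increasing ligand in 1× BPES pH 6.8 at 95 °C for 5 min, cooled, held at 4 °C overnight. Run on native 20% acrylamide in 1× TBE at 140 V for 5 h at 5 °C, then silver-stained.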

[25] = Stabilization of c-myc promoter i-motif DNA Py33 (unknown origin) assessed as effect on melting temperature at 5 uM by CD spectroscopy
How it was run: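 CD melting: Py33 at 1 µM in 1× BPES pH 6.4, with or without ligand. Annealed at 95 °C for 5 min, slowly cooled, then heated at 1 °C/min while monitoring 260 nm. Tm obtained by curve fitting.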

Row | Activity [1] | IC50 [2] [µM] | IC50 [3] [µM] | Kd [4] [µM] | ΔTm [6] [°C] | IC50 [7] [µM] | ΔTm [8] [°C] | IC50 [9] [µM] | Kd [10] [µM] | IC50 [11] [µM] | Kd [12] [µM] | Activity [13] | ΔTm [14] [°C] | Activity [15] | IC50 [16] [µM] | Activity [18] | Kd [19] [µM] | Structure (SMILES) | IC50 [5] [µM] | further results
1 | Active | 0.19 | 0.38 | 3.8 | 11.8 | 0.69 | 9.8 | 0.43 | 6 | 0.27 | 13.8 | Active | 12.5 | Active | 0.28 | – | – | c1ccc2c(NCCCNCCNCCCNc3c4ccccc4nc4ccccc34)c3ccccc3nc2c1 | 2 | –
2 | Active | – | – | 8.5 | 27.4 | – | 2.2 | – | 17.4 | – | 3.7 | Active | 8.3 | Active | – | – | – | Cc1ccc2nc3ccc(C(=O)NCCCN(C)C)cc3c(NCCOCCOCCNc3c4cc(C)ccc4nc4ccc(C(=O)NCCCN(C)C)cc34)c2c1 | – | Drug uptake [17]: Not Active
3 | – | 2.14 | 2.16 | 13 | 0.1 | 0.86 | 3 | 1.88 | 33.2 | 0.32 | 5.1 | – | 14.3 | – | 0.81 | Active | 21.6 | Cc1ccc2nc3ccccc3c(NCCOCCOCCNc3c4ccccc4nc4ccc(C)cc34)c2c1 | 2.77 | –
4 | – | 0.19 | 2.04 | 10.7 | 6.4 | 1.95 | 6.2 | 0.23 | 16.4 | 0.37 | 6.9 | – | 12.1 | – | 1.16 | – | 8.91 | Cc1ccc2nc3ccccc3c(NCCCN(C)CCCNc3c4ccccc4nc4ccc(C)cc34)c2c1 | 0.49 | –
5 | – | 0.27 | 0.44 | 10.5 | 4.5 | 2.47 | 3.8 | 0.13 | 22.2 | 0.85 | 5.5 | – | 15.6 | – | 0.52 | – | 13.9 | Cc1ccc2nc3ccc(C)cc3c(NCCCN(C)CCCNc3c4cc(C)ccc4nc4ccc(C)cc34)c2c1 | 0.37 | –
6 | – | 0.87 | 0.33 | 16 | 0.1 | 0.51 | 3.4 | 0.22 | 5.8 | 0.24 | 9.3 | – | 10.6 | – | 1.14 | Active | – | c1ccc2c(NCCOCCOCCNc3c4ccccc4nc4ccccc34)c3ccccc3nc2c1 | 2.26 | –
7 | – | – | – | 10.3 | 1 | – | 2.5 | – | 12.5 | – | 1.4 | – | 14.3 | – | – | Active | 2.9 | COC(=O)c1ccc2nc3ccc(C)cc3c(NCCOCCOCCNc3c4cc(C)ccc4nc4ccc(C(=O)OC)cc34)c2c1 | – | –
8 | – | – | – | – | – | – | – | – | – | – | – | – | – | – | – | – | – | Cc1ccc2nc3ccc(C)cc3c(NCCNCCNc3c4cc(C)ccc4nc4ccc(C)cc34)c2c1 | – | ΔTm [20]: 2.5 °C; ΔTm [21]: 6.2 °C; ΔTm [22]: 16 °C
9 | Active | – | – | 1 | 24.3 | – | 2.8 | – | 21.7 | – | 2.7 | Active | 17.1 | Active | – | – | – | Cc1ccc2nc3ccc(C(=O)NCCCN(C)C)cc3c(NCCCNCCNCCCNc3c4cc(C)ccc4nc4ccc(C(=O)NCCCN(C)C)cc34)c2c1 | – | Drug uptake [17]: Not Active; Activity [23]: Active; Activity [24]: Dose-dependent effect; Activity [25]: Active
10 | – | – | – | – | 2.7 | – | 4.1 | – | 13.1 | – | – | – | 6.2 | – | – | – | – | Cc1ccc2nc3ccc(C)cc3c(NCCN(C)C)c2c1 | – | ΔTm [20]: 6.8 °C; ΔTm [21]: 8.3 °C; ΔTm [22]: 10 °C
